What was measured:
[1] = system: intratumoral CD8+ T cells; test: Exhaustion markers PD-1 and Tim3 in tumor-derived T cells; type: cell-based, mouse; details: for Tim3 expression (Tim3-positive cells) / PD-1 expression (PD-1-positive cells): 5 μmol/L, 48 h, n = 3, mean ± SD; for Tim3 expression (Tim3-positive cells): untreated 65.6 ± 4.84%; for PD-1 expression (PD-1-positive cells): untreated 69.6 ± 6.46%; for PD-1 and Tim3 levels: 24 h, no significant differences between the two groups
GL261 cells [2] = test: Cytotoxicity, CCK-8; type: cell-based, mouse; details: GL261, 24 h, n = 5
Summary of the method: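 GL261 cells were exposed to test compound for 24 h, then incubated 20 min in medium containing 10% CCK-8. Absorbance was read at 450 nm. For the +L arm, the zero-concentration point is cells receiving laser without compound. n = 5.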

PTP1B = test: In vitro PTP1B proteolysis; type: cell-based, mouse; details: IFN-γ-treated GL261 cells, Western blot
GL261 cells [3] = test: Intracellular ROS generation, DCFH-DA; type: cell-based, mouse; details: GL261, 5 μmol/L 24 h, n = 3
Summary of the method: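 GL261 cells were treated 24 h at 5 μmol/L, then loaded with DCFH-DA for 30 min before irradiation (40 mW, 500 s) or no irradiation. Intracellular DCF fluorescence was the read-out. n = 3.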

Cat D = test: Enzyme cleavage, HPLC; type: in vitro ADME; details: pH 5.5 MES buffer, 37 °C, 10 μg/mL enzyme
Summary of the method: (§1)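 The self-assembled nanoparticle was incubated at 37 °C in pH 5.5 MES buffer with 10 μg/mL of a single protease: Cat B, Cat D, Cat E, Cat L, caspase-3 or MMP-9. Cat B was also tested in the presence of its irreversible inhibitor Z-FA-FMK. Parent conjugate and cleavage products were followed by HPLC.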

intratumoral T cells = test: Extracellular IFN-γ release from tumor-derived T cells; type: cell-based, mouse; details: n = 3
GL261 cells [4] = test: Coculture assay, lysis of GL261 cells by T cells; type: cell-based, mouse; details: T cells treated 5 μmol/L 48 h, coculture 1 h, CCK-8, n = 3
Summary of the method: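 Intratumoral CD8+ T cells were isolated with CD8 microbeads from subcutaneous GL261 flank tumours in C57BL/6 mice and kept in RPMI1640 with 10% FBS at 37 °C, 5% CO2. They were stained with Far red CFSE and treated 48 h at 5 μmol/L. They were then cocultured 1 h with green CFSE-labelled GL261 cells. GL261 viability was measured by CCK-8.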

caspase-3 = test: Enzyme cleavage, HPLC; type: in vitro ADME; details: pH 5.5 MES buffer, 37 °C, 10 μg/mL enzyme
Summary of the method: as §1

GL261 tumor [5] = test: Immune cell analysis of tumor tissues, flow cytometry; type: in vivo, C57BL/6 mice; details: for apoptosis rate of T cells within tumor tissues vs saline group: CD8+Annexin V+, +L groups
Summary of the method: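 Female C57BL/6 mice (6 weeks) bore left-flank tumours from 5 × 10^6 subcutaneous GL261 cells. Treatment was i.v. at 3 mg/kg VPF equivalent; +L groups received 671 nm laser, 100 mW, 15 min, 3 h post-injection. On Day 3, tumours were enzymatically dissociated, Fc-blocked 5 min and antibody-stained 45 min. Flow cytometry gated CD45+CD3+CD8+ cytotoxic T cells and CD8+Annexin V+ damaged T cells. n = 5.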

Cat L = test: Enzyme cleavage, HPLC; type: in vitro ADME; details: pH 5.5 MES buffer, 37 °C, 10 μg/mL enzyme
Summary of the method: as §1

MMP-9 = test: Enzyme cleavage, HPLC; type: in vitro ADME; details: pH 5.5 MES buffer, 37 °C, 10 μg/mL enzyme
Summary of the method: as §1

[6] = Hydrodynamic size by dynamic light scattering; type: physicochemical; details: DLS, aqueous condition (saline, 1 mg/mL), mean ± SD, n = 5
Summary of the method: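 Nanoassemblies formed spontaneously in aqueous medium without carrier. They were dispersed at 1 mg/mL in saline and sized by dynamic light scattering (hydrodynamic diameter). Morphology was checked by TEM.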

GL261 tumor [7] = test: Therapeutic efficacy in subcutaneous GL261 GBM model; type: in vivo, C57BL/6 mice; details: subcutaneous GL261, i.v. 3 mg/kg VPF equivalent, +L
[8] = Brain accumulation in orthotopic GBM model, NIRF imaging; type: in vivo, BALB/c-nu mice; details: for time of peak accumulation in brain: orthotopic GL261, i.v., NIRF imaging
Summary of the method: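 Orthotopic model: 1 × 10^5 GL261 cells in saline were injected stereotactically into the brains of BALB/c-nu mice (2.0 mm lateral, 0.5 mm anterior to bregma, 3.0 mm depth, 1 μL/min). Test compound or VPF was given i.v. at an equivalent 3 mg/kg VPF content. Brain accumulation was followed by whole-body NIRF imaging, with ex vivo NIRF imaging of GBM tissue at 6 h.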

Cat B = test: Target enzyme-specific cleavage, HPLC; type: in vitro ADME; details: pH 5.5 MES buffer, 37 °C, 10 μg/mL Cat B
Summary of the method: as §1

[9] = Drug loading capacity calculated from molecular weights; type: physicochemical
Summary of the method: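 Loading was calculated as (PROTAC MW 1411.59 + VPF MW 702.81) divided by the MW of the whole prodrug conjugate (2595.98). The cathepsin B-cleavable RRK peptide (464.61) is excluded from the numerator.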

Cat E = test: Enzyme cleavage, HPLC; type: in vitro ADME; details: pH 5.5 MES buffer, 37 °C, 10 μg/mL enzyme
Summary of the method: as §1

[10] = absence of laser irradiation (-L)

Molecule: Cc1cc(-c2c3ccccc3c(Br)c3sc(C)c(C)c23)cc(C)c1O[C@H](Cc1ccccc1)C(=O)O [ertiprotafib, reference compound]
- Tim3 expression (Tim3-positive cells) [1]: 47.53 ± 3.11%
- PD-1 expression (PD-1-positive cells) [1]: 57.43 ± 5.29%
- PD-1 and Tim3 levels [1]: lower PD-1 and Tim3 levels compared to untreated cells
- cytotoxicity (GL261 cells [2]; CCK-8, without laser (-L)): minimum GBM cell death
- PTP1B levels (PTP1B; pERK and pAKT decreased): no changes in PTP1B levels

Molecule: VPF–KALAPYIPRRK–ertiprotafib [PNPTP1B]
- intracellular ROS generation (GL261 cells [3]; [10]): no ROS generation was detected
- intracellular ROS generation (GL261 cells [3]; laser 40 mW 500 s (+L)): nearly identical
- stability with Cat D (Cat D): stable
- extracellular release of IFN-γ (intratumoral T cells): higher quantity
- Tim3 expression (Tim3-positive cells) [1]: 30.2 ± 4.33%
- PD-1 expression (PD-1-positive cells) [1]: 42.47 ± 6.41%
- PD-1 and Tim3 levels [1]: lower PD-1 and Tim3 levels compared to untreated cells
- GL261 cell lysis by cocultured T cells (GL261 cells [4]): significantly increased
- stability with caspase-3 (caspase-3): stable
- apoptosis rate of T cells within tumor tissues vs saline group (GL261 tumor [5]): no significant differences
- increase in cytotoxic T cells in tumor tissues, (+L) relative to (-L) group (GL261 tumor [5]; CD45+CD3+CD8+, Day 3, n = 5): 1.2 fold
- stability with Cat L (Cat L): stable
- stability with MMP-9 (MMP-9): stable
- cytotoxicity (GL261 cells [2]; CCK-8, with laser irradiation (+L)): even more potent tumor-killing effect
- cytotoxicity (GL261 cells [2]; CCK-8, without laser (-L)): significantly greater cytotoxicity than ertiprotafib
- average diameter (hydrodynamic size) [6]: 87.79 ± 1.25 nm
- time to complete regression in all mice (GL261 tumor [7]): ≤ 8 days
- brain fluorescence intensity relative to VPF ([8]; orthotopic GL261, i.v. 3 mg/kg VPF equivalent, 6 h post-injection, NIRF, n = 3): 2.16 fold
- time of peak accumulation in brain [8]: 6 h
- time to complete cleavage into PROTAC and VPF–K (Cat B): ≤ 1 h
- drug loading capacity, PROTAC share [9]: 54.4%
- drug loading capacity, VPF share [9]: 34.2%
- PTP1B and related downstream proteins (pERK, pAKT) levels (PTP1B; 5 μmol/L, 24 h): fully restored to levels similar to those in IFN-γ-untreated cells
- stability with Cat E (Cat E): stable

Molecule: verteporfin [VPF, reference compound]
- intracellular ROS generation (GL261 cells [3]; [10]): no ROS generation was detected
- intracellular ROS generation (GL261 cells [3]; laser 40 mW 500 s (+L)): nearly identical
- apoptosis rate of T cells within tumor tissues vs saline group (GL261 tumor [5]): no significant differences
- time of peak accumulation in brain [8]: 6 h

From PMC12491721 (Acta Pharmaceutica Sinica. B, 2025)
